Screens as filed in PubChem BioAssay.
DDE Tn7 FP inh: inhibitors of Tn7 peptide binding to human fibrin DD(E) | FP displacement of FITC-Tn7 peptide from fibrin DD(E); 0% = median of compound wells per plate | AID 720508 | hit rate 0.13% among 370,000 | inhibition, % at 8.3 µM;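 active means inhibition above the mean of compounds falling within the control limits plus 3 SD of them, cut at about 14% in these data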;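 further: 0% = plate median of compound wells and 100% = 10 µM Aha-Tn7 peptide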
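Also added: labelled Tn7 tracer, 0.1 µM; Assay system: human fibrin DD(E) protein; Amount: 2 µM fibrin DD(E); Schedule: 10 min compound pre-incubation, 3 h probe incubation at room temperature; Repeats: one replicate per compound; Read-out basis: percent inhibition; Measured by: fluorescence polarization of the labelled Tn7 tracer.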
HTRA1 inhibitor: inhibitors of human serine peptidase HTRA1. hit rate 0.5% among 340,000. recombinant HTRA1, FP-rhodamine activity-based probe, fluorescence polarization. Q92743. inhibition, % at 5.96 µM; in the data active means inhibition above about 36%;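 further: 0% = enzyme with DMSO and 100% = wells lacking enzyme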
SIAE primary: inhibitors of human sialic acid acetylesterase SIAE; SIAE FP-Rh probe binding, fluorescence polarization; inhibition, % at 9.66 µM; hit rate 0.69% among 370,000;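 active means inhibition above a cutoff: mean of compounds within the control limits plus 3 SD of those, cut at about 17% in these data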;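 further: 0% = plate median of compound wells and 100% = probe without SIAE protein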
TCR CD3 inh: inhibitors of human TCR-CD3 interaction; TAMRA-labeled TCR probe fluorescence, biochemical; inhibition, % at 9.4 µM; hit rate 0.37% among 360,000; AID 651800; in the data active means inhibition above about 19%;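 further: recombinant mutant TCR 2C K166C tagged with TAMRA read by polarization; 0% = receptor in buffer alone and 100% = receptor with positive control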
Tn6 DDE FP: disrupts Tn6 cyclic peptide binding to fibrin D-Dimer-E complex | Fibrin DD(E) TRITC-Tn6 fluorescence polarization displacement | hit rate 0.21% among 370,000 | inhibition, % at 8.3 µM;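 active means inhibition above a per-campaign cutoff: mean of compounds within control limits plus 3 SD, cut at about 15% in these data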;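 further: 0% = median of all compound wells on the plate and 100% = blocking peptide control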
ABHD4 inh: inhibitors of mouse ABHD4; Q8VD66; purified mABHD4, FP-Rh probe fluorescence polarization; inhibition, % at 8.92 µM; hit rate 0.54% among 370,000;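 active means inhibition exceeding the mean over every tested compound plus 3 SD, cut at about 30% in these data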;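 further: 0% = plate median of compound wells and 100% = S159A mutant with DMSO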
Target sequence (Q8VD66 whole entry, looked up): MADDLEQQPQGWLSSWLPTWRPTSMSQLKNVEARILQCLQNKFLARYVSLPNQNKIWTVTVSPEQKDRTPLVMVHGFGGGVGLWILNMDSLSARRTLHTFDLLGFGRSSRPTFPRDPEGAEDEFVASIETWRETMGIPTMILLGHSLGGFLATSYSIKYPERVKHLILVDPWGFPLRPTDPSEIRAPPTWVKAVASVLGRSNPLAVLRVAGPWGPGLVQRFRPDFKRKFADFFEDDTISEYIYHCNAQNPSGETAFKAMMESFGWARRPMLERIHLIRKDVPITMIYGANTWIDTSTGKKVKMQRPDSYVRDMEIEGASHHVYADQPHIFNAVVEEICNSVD
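Test system: mouse ABHD4 enzyme, wild type. Reagent: FP-Rh fluorescent activity-based probe, added after compound pre-incubation. Timing: pre-incubation 45 min, probe exposure 60 min, at 25 °C. Technique: FP readout, ex 525 nm / em 598 nm. Benchmarks: high control S159A mutant with DMSO, low control median of compound wells.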
HTRA1 conf: confirmation of human HTRA1 inhibitors; hit rate 66% among 1,600; inhibition, % at 5.96 µM; recombinant HTRA1, FP-rhodamine activity-based probe, fluorescence polarization; shares compounds with HTRA1 inhibitor; AID 540248;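 active means mean inhibition over three repeats above a set limit taken from the earlier primary screen, cut at about 37% in these data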;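 further: 0% = HTRA1 with DMSO and 100% = wells lacking HTRA1; inhibitors block probe binding so polarization drops and inhibition rises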
Active calls of the source: *; . = no result given. Sampled rows, rich in hits. Any-hit rate of the full collection: about 1.8%.

SMILES | DDE Tn7 FP inh | HTRA1 inhibitor | SIAE primary | TCR CD3 inh | Tn6 DDE FP | ABHD4 inh | HTRA1 conf
C/C(=N\NC(=O)c1ccc(Br)cc1)C1C(=O)c2ccccc2C1=O | 0 | 40* | 0 | 27* | 1 | 36* | .
O=C(Nc1nnc(SCC(=O)N2CCCC2)s1)C1CC(=O)N(c2ccc(F)cc2)C1 (configuration not stated) | 1 | 10 | 9 | -2 | 3 | 5 | .
COC(=O)[C@]12C[C@H](CC(=O)N3CCC(c4ccccc4)CC3)C(=O)N(Cc3cccc4ccccc34)C1=C[C@H](COCc1ccccc1)O[C@@H]2C | 5 | . | 0 | . | -7 | -8 | .
C/C(=N\NC(=O)c1ccc(C)cc1C)c1ccc2c(c1)OCO2 | -5 | -3 | -2 | -1 | -4 | 9 | .
COc1cc(N(C(C)=O)c2ccc(O)cc2)c2ncccc2c1 | 0 | 13 | 5 | -1 | -1 | 11 | .
CCN=c1scc(-c2ccco2)n1/N=C/c1ccc(O)cc1 | -7 | 16 | 11 | 5 | -3 | 20 | .
Cc1cc(C)c2c(c1)C1C=CCC1C(c1ccc(S(=O)(=O)N3CCOCC3)cc1)N2 (configuration not stated) | -5 | -5 | 4 | 5 | 0 | 5 | .
COc1c(-c2ccc(O)c(O)c2)oc2cc(O)cc(O)c2c1=O | 3 | 37* | 2 | 16 | -12 | 21 | 48*
COC(=O)[C@]12C[C@H](CC(=O)NCc3ccc(OC)c(OC)c3)C(=O)N(Cc3cccc4ccccc34)C1=C[C@H](C(C)(C)C)O[C@@H]2C | -2 | . | 1 | . | 6 | -10 | .
CC(=O)Nc1ccccc1O | 0 | 0 | 2 | 1 | 4 | 1 | .
Cc1cc(C)c2sc(NNC(=O)c3ccc(S(=O)(=O)N4CCc5ccccc5C4)cc3)nc2c1 | -3 | 44* | -1 | -11 | -8 | 1 | 42*
OCCN1CCN(Cc2cc(Cl)c3cccnc3c2O)CC1 | -6 | 52* | 4 | 6 | 6 | 4 | 54*
O=C(NCCNS(=O)(=O)c1ccc(C(F)(F)F)cc1)N1CCOCC1 | 0 | -2 | 9 | 4 | 1 | 2 | .
O=C1/C(=C\c2cccc(O)c2O)SC(=S)N1Cc1ccccc1 | -1 | 54* | -6 | -2 | 1 | 13 | 65*
COc1ccc(S[C@]2(C(=O)N3CCCC3)CC(=O)N(C(=O)c3ccccc3)[C@@H]2c2ccc(OC)cc2)cc1 | -1 | . | 14 | . | 1 | 2 | .
COC(=O)C1CN(Cc2ccc(OC)cc2)CCS(=O)(=O)N1Cc1cn(Cc2ccc(C)cc2)nn1 (configuration not stated) | 0 | . | -1 | . | -4 | 0 | .
C=CCOc1ccc(C2OC34CCCCC3C(C#N)(C#N)C2(C#N)C(=N)O4)cc1 (configuration not stated) | . | 38* | . | . | . | . | -3
COc1ccc(NC(=S)Nc2ccccc2)cc1 | 6 | 4 | 10 | 1 | 10 | 1 | .
O=C(Oc1c(Cl)cc(Cl)c2cccnc12)c1cccs1 | 1 | 45* | 10 | -5 | 4 | 15 | 24
Cc1ccc(Cn2c(=N)c(C(=O)NCc3ccco3)cc3c(=O)n4ccccc4nc32)cc1 | 0 | 42* | -3 | 8 | -1 | 12 | -36
CC(C)C[C@@H]1COc2cc(Br)ccc2S(=O)(=O)N1Cc1cn(Cc2ccc(Br)cc2)nn1 | -8 | . | -1 | . | 8 | 2 | .
CCn1c(COc2ccccc2)nnc1SCC(=O)Nc1ccc(Oc2ccccc2)cc1 | -8 | . | -7 | . | 6 | -5 | .
Oc1ccc(/C=N/Nc2cccc3cccnc23)c(O)c1 | 7 | 47* | 7 | -5 | -4 | 29 | 33
O=C(NCc1ccccc1Cl)c1ccc(Cn2cc(C(F)(F)F)ccc2=O)cc1 | 7 | -12 | 3 | 0 | -7 | -9 | .
Cc1ccc2nc(-c3ccccn3)[nH]c2c1 | -6 | 42* | 1 | -6 | -2 | 7 | 33
SMILES | DDE Tn7 FP inh | HTRA1 inhibitor | SIAE primary | TCR CD3 inh | Tn6 DDE FP | ABHD4 inh | HTRA1 conf
C=CCn1c(C)cc(-c2csc(NC)n2)c1C | 4 | 42* | 6 | -9 | 7 | 17 | 28
Cc1ccc(NC(=O)c2cccc3c2-c2ccccc2C3=O)c(C)c1 | 3 | . | 5 | . | -1 | 3 | .
NC(=O)C1CCN(c2nc(-c3ccc4c(c3)OCCCO4)cs2)CC1 | -7 | . | 0 | . | -2 | 3 | .
O=C(/C=C/c1ccco1)Oc1cc(Br)cc(/C=N/NC(=O)c2ccccc2O)c1 | -9 | 84* | 3 | 12 | -2 | 15 | 143*
O=C(O)Cc1ccc(N=Nc2c(O)c(C(=O)O)cc3ccccc23)cc1 | 7 | 45* | 7 | 10 | -9 | 22 | 43*
CC1CCN(C(=O)COc2cccc3c2CCN(Cc2ccccc2)C3=O)CC1 | 3 | -9 | 17* | -4 | -1 | 1 | .
CC(C)CCNC(=O)C1CCN(c2cncnc2)CC1 | 12 | . | 4 | . | 8 | -1 | .
COc1cccc(/C=N/Nc2ncnc3scc(-c4ccccc4)c23)c1O | 1 | 45* | 3 | 4 | -3 | 8 | 2
CCOC(=O)CC[C@@H]1CC[C@]2(CCCN(S(=O)(=O)c3ccccc3)C2)O1 | -3 | . | 0 | . | -10 | 3 | .
CCCC(=O)NC(c1cccs1)c1cc(Cl)c2cccnc2c1O (configuration not stated) | 3 | 63* | 16 | -4 | 6 | 8 | 56*
Oc1c(N=Nc2ccc(F)cc2)ccc2ccccc12 | 1 | 6 | 6 | -9 | -4 | 12 | .
C/C(=N\NC(=O)c1cc2ccccc2cc1O)c1ccc2c(c1)OCO2 | 0 | 42* | -10 | 1 | -1 | 13 | 7
COC(=O)C1=C(C)N(Cc2ccc(C(F)(F)F)cc2)C(=NCc2ccccc2)NC1c1cccc(C(F)(F)F)c1 (configuration not stated) | -6 | . | -1 | 0 | 3 | 23 | .
O=C(NCCc1ccc(O)c(O)c1)C1COc2ccccc2O1 (configuration not stated) | 0 | 40* | 5 | 5 | -8 | 28 | 61*
NC(=O)c1cc2c3ccccc3ccn2c1-c1ccccc1 | 11 | 42* | 6 | -5 | -3 | -6 | 29
CN(C(=O)[C@@H](C1CC1)[C@@H](O)c1ccc2ccccc2c1)c1ccccc1 | -4 | . | -1 | . | -5 | -6 | .
COc1cc(/C=C(\C#N)C(=O)c2ccc(O)c(O)c2)cc(I)c1O | 3 | 41* | -10 | 23* | 0 | -6 | 30
O=[N+]([O-])c1cccc(C=Nc2cccc3ccccc23)c1O | 6 | 24 | 9 | 8 | -7 | 25 | .
C/C(N=Nc1nc2ccccc2s1)=N\Nc1ccccc1O | -8 | 68* | 10 | 7 | -12 | 28 | 74*
